TRPC4 inh = inhibitors of mouse TRPC4 channel, primary screen, Fluo4 calcium, HEK293 TRPC4beta/mu-opioid cells. DAMGO-evoked Fluo4 calcium flux; stronger effect = lower value. B-score at 10 µM. hit rate 0.39% among 300,000. AID 2247, 2010;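 active = B-score over 3 SD under the library average, no early fluorescence shift, positive overall ratio signal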
Target sequence (Q9QUQ5 whole entry, looked up): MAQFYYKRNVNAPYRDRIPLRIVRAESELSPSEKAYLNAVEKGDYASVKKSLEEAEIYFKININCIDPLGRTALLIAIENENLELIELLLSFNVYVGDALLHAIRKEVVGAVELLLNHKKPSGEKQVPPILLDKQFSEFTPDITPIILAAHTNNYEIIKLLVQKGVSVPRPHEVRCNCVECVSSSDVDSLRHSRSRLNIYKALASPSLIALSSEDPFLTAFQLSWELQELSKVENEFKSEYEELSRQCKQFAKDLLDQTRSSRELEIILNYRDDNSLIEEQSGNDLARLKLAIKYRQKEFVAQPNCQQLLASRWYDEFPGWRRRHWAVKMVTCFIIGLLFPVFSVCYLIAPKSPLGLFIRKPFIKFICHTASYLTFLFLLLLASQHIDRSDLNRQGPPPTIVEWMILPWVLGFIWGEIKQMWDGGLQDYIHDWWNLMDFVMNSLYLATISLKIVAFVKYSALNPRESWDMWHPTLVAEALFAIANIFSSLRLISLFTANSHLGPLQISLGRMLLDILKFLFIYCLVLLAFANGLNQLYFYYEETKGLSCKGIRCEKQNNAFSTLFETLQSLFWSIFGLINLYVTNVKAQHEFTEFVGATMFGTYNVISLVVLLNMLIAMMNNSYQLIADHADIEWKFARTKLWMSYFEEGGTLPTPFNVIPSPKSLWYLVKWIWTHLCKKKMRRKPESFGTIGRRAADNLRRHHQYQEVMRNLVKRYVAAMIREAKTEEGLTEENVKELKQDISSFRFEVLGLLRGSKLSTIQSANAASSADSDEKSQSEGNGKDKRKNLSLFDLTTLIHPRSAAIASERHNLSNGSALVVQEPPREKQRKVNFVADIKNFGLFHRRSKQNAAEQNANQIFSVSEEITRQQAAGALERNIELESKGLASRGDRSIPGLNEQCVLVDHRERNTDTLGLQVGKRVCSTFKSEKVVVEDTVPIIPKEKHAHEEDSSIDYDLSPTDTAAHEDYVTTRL
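System: stable TRPC4beta/mu-opioid receptor HEK293 cells; Dosing: single-point compound dosing; Measured by: Fluo4 Ca2+ flux fluorescence; Read-out basis: per-well B score of integrated baseline-normalized Fluo4 ratio.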
TRPC6 inhibitor = mouse TRPC6 channel inhibitors, primary screen, cell-based, HEK293, membrane potential dye; ACh-evoked depolarization; stronger effect = lower value; B-score at 10 µM; hit rate 1.1% among 310,000;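 active = B-score under library mean minus 3 SD, initial fluorescence not abnormally high, positive integrated signal ratio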;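 note: B-score derived from integrated fluorescence ratio over the kinetic read; more negative B-score means stronger inhibition of depolarization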
Platelet DG rel = inhibitors of platelet dense granule secretion, primary screen, cell-based, MLPCN, human platelets; human platelet-rich plasma, SFLLRN dense granule ATP release, luminescence; inhibition, %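 (compounds screened at 7.5 µM in platelet-rich plasma)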; hit rate 0.22% among 300,000;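 active = mean replicate score, as percent of positive control, at or above 50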
TRPC6 activator = mouse TRPC6 channel activators, primary screen, cell-based, HEK293, membrane potential dye. Short transient receptor potential channel 6 (Mus musculus), Q61143. HEK293-TRPC6 membrane potential dye fluorescence; stronger effect = higher value. B-score at 10 µM. hit rate 0.13% among 310,000;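 active = B-score of the integrated fluorescence ratio above library mean plus 3 SD, and starting fluorescence ratio within library mean plus 5 SD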;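 note: higher score means more depolarization so channel activation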
TRPC4 PAM = positive allosteric modulators of TRPC4, primary screen, cell-based, mouse TRPC4beta, HEK293 mu-opioid, Fluo-4 calcium | Short transient receptor potential channel 4 (Mus musculus), Q9QUQ5 | DAMGO EC20, Fluo-4 Ca2+ flux; stronger effect = higher value | B-score at 10 µM | hit rate 0.42% among 310,000;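 active = B-score of calcium response area above 5 SD of library B-scores, with initial fluorescence ratio within 5 SD of library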
TRPC4 act = activators of mouse TRPC4 channel, primary screen, Fluo4 calcium, HEK293 TRPC4beta/mu-opioid cells | Short transient receptor potential channel 4 (Mus musculus), Q9QUQ5 | Fluo4 calcium fluorescence; stronger effect = higher value | B-score at 10 µM | hit rate 0.49% among 310,000;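 active = B-score above 5 SD of library B-scores, and initial fluorescence ratio not above library mean plus 5 SD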;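 note: positive B-score marks a calcium rise read as TRPC4 activation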
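Assay system: HEK293 cells stably co-expressing mouse TRPC4beta and mu-opioid receptor / Timing: Fluo4 dye loading 45 min at room temperature, 110 s recording / Signal: Fluo4 calcium-sensitive dye fluorescence, kinetic, 1 Hz baseline / Read-out: integrated baseline-normalised fluorescence ratio, converted to per-well B score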
HEK293 MPD ctr = parental HEK293 membrane potential modulation, confirmation, counter-screen for TRPC6 modulator project, cell-based. shares compounds with TRPC6 inhibitor. membrane potential dye fluorescence. membrane potential signal change, % at 10 µM. hit rate 51% among 2,400;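 active = membrane potential signal moves up or down beyond 5 SD from buffer-only wells, on both duplicate plates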
HEK293 MPD ctr 2 = second counter-screen for TRPC6 modulators: effect in parental HEK293 cells | shares compounds with TRPC6 inhibitor | membrane potential dye fluorescence; after compound, maximal acetylcholine stimulation | inhibition, % at 10 µM | hit rate 14% among 2,400 | AID 488926;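 active = membrane potential signal drops by more than 5 SD from the mean control signal, in both duplicate plates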
TRPC4 ctr mod = TRPC4 modulation by TRPC6 hit compounds, confirmation, selectivity assay for TRPC6 modulator project, cell-based, HEK293 TRPC4/mu-opioid, membrane potential dye, mouse | membrane potential fluorescence | AID 488927, 2010 | shares compounds with TRPC6 inhibitor | hit rate 69% among 2,400 | percent change from control (negative = decrease, positive = increase), % at 10 µM;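 active = membrane potential signal moved up or down beyond 5 SD of buffer control wells, in both duplicate plates, actives on both sides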
TRPC4/MOR inh 2 = second selectivity test of TRPC6 modulators against mouse TRPC4; AID 488928; HEK293 TRPC4/mu-opioid, membrane potential dye fluorescence; stimulated with maximal-effect DAMGO; hit rate 55% among 2,400; shares compounds with TRPC6 inhibitor; inhibition, % at 10 µM;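 active = drop in membrane potential signal beyond 5 SD of the control wells in both duplicate plates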;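 note: TRPC4 counter screen for TRPC6 hits run under conditions tuned for TRPC6 not TRPC4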
TRPC6 inh conf = mouse TRPC6 channel inhibitors, confirmation, HEK293 cells, membrane potential dye, duplicate. shares compounds with TRPC6 inhibitor. ACh-evoked depolarization. inhibition, % at 10 µM. hit rate 43% among 3,300;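 active = fluorescence ratio falls more than 5 SD below the full-stimulation control mean, in both duplicate runs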;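 note: integrated fluorescence ratio of peak minus minimum over baseline after agonist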
TRPC6 act confirm = mouse TRPC6 channel activators, confirmation, HEK293 cells, membrane potential dye, duplicate. shares compounds with TRPC6 inhibitor. HEK293-TRPC6 membrane potential dye fluorescence, FDSS. activation, % at 10 µM. hit rate 11% among 2,800. AID 488961, 2010;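 active = ratio signal rise beyond 5 SD above unstimulated control wells' mean, seen in both duplicate runs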
Each line names hits and unclear results; the compound was inactive in the other large screens (follow-up assays come after a bar, where shown). Hits are enriched below; roughly 2.5% of the tested compounds scored in any of these assays.

COc1ccc(CN2C(=NC(=O)C3CCCO3)SC3CS(=O)(=O)CC32)cc1 (stereo unspecified)	none
CCc1nc(SCC(=O)Nc2ccc(N(C)C)cc2)c2ccccc2n1	none
Cc1ccc(C(C(=O)NC2CCCCC2)N(Cc2ccco2)C(=O)Cn2cnc3ccccc32)cc1 (stereo unspecified)	TRPC6 activator 16.8 | HEK293 MPD ctr inactive | HEK293 MPD ctr 2 inactive | TRPC4 ctr mod 121.5% | TRPC4/MOR inh 2 inactive | TRPC6 inh conf inactive | TRPC6 act confirm 30.0%
COc1ccc(NC(=O)C(C)N2CCN(C)CC2)cc1 (stereo unspecified)	none
COc1ccc(S(=O)(=O)Nc2ccc(N3CCOCC3)nc2)cc1	TRPC6 inhibitor -5 | HEK293 MPD ctr inactive | HEK293 MPD ctr 2 inactive | TRPC4 ctr mod inactive | TRPC4/MOR inh 2 inactive | TRPC6 inh conf inactive | TRPC6 act confirm inactive
N#Cc1cnn(Cc2ccccc2)c1N	TRPC6 inhibitor -6.2 | HEK293 MPD ctr inactive | HEK293 MPD ctr 2 inactive | TRPC4 ctr mod inactive | TRPC4/MOR inh 2 inactive | TRPC6 inh conf inactive | TRPC6 act confirm inactive
CCOC(=O)C1(CCOc2ccccc2)CCN(Cc2cccc(F)c2)CC1	none
O=C1COc2ccc(C(=O)COC(=O)Cc3ccsc3)cc2N1	none
Cc1ccc2nc3c(cc(S(=O)(=O)c4ccccc4)c(=N)n3Cc3ccco3)c(=O)n2c1	TRPC6 inhibitor -5.5 | HEK293 MPD ctr inactive | HEK293 MPD ctr 2 inactive | TRPC4 ctr mod inactive | TRPC4/MOR inh 2 inactive | TRPC6 inh conf inactive | TRPC6 act confirm inactive
CC[C@H](C)Cc1cn([C@@H](CCCN=C(N)N)C(=O)NCCCCCCCCCCC(=O)N2CCNCC2)nn1	none (no result: TRPC4 inh, TRPC6 inhibitor, TRPC6 activator, TRPC4 PAM, TRPC4 act)
COc1ccc(OC)c(S(=O)(=O)N2CCC(C(=O)NC3CC3)CC2)c1	none
COc1ccc(-c2cc(C(F)(F)F)nc(N3CCCCCC3)n2)cc1	none
CCOC(=O)c1c(C)n(C)c2ccc(O)c(CN3CCN(C)CC3)c12	none
CN(C)c1ccc(/C=C/C(=O)c2c(O)c3ccccc3oc2=O)cc1	TRPC6 activator 131, TRPC4 act 102 | HEK293 MPD ctr active | HEK293 MPD ctr 2 active | TRPC4 ctr mod 492% | TRPC4/MOR inh 2 144% | TRPC6 act confirm 944%
Cc1ccn(CC(=O)NC2CCCN(Cc3ccc(CC(C)C)cc3)C2)n1 (stereo unspecified)	TRPC6 inhibitor -5.8, TRPC4 act 145 | HEK293 MPD ctr 112% | HEK293 MPD ctr 2 inactive | TRPC4 ctr mod 38% | TRPC4/MOR inh 2 inactive | TRPC6 inh conf inactive

Bioassay records as filed in PubChem BioAssay.
